Legend:
[1] = Half life in Sprague-Dawley rat at 1 mg/kg, iv and 3 mg/kg, po; format: ADME, organism-based; settings: in vivo
Procedure, shortened: (§1)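 Male Sprague-Dawley rats, cassette dosing. Compounds were given as an iv bolus and as an oral suspension. Blood samples were taken at intervals up to 24 h, processed by protein precipitation and analysed by HPLC-MS/MS.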

[2] = biological target: Histamine H1 receptor (Rattus norvegicus, UniProt P31390); assay: Displacement of [3H]pyrilamine from histamine H1 receptor in Sprague-Dawley rat cortical membrane by liquid scintillation counting
Procedure, shortened: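 Cerebral cortex membranes from male Sprague-Dawley rats (200-250 g), 150 μg/well. Incubated with 0.6 nM [3H]pyrilamine in 50 mM HEPES, pH 7.4, for 2 h at room temperature. Filtered on PEI-soaked GF/B and counted by scintillation. Nonspecific binding with 10 μM cetirizine. Ki by Cheng-Prusoff; mean of two experiments in duplicate.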

[3] = biological target: Histamine H1 receptor (Homo sapiens, UniProt P35367); assay: Antagonist activity against human histamine H1 receptor expressed in CHO cells by FLIPR assay; format: functional, cell-based
[4] = biological target: 5-hydroxytryptamine receptor 2A (Rattus norvegicus, UniProt P14842); assay: Displacement of [3H]ketanserin from 5HT2A receptor in Sprague-Dawley rat cortical membrane by liquid scintillation counting
Procedure, shortened: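 Cerebral cortex membranes from male Sprague-Dawley rats (200-250 g), 50 μg/well. Incubated with 1 nM [3H]ketanserin in 50 mM Tris-HCl, 10 mM MgCl2, pH 7.4, for 1 h at 37 °C with shaking. Filtered on PEI-soaked GF/B and counted by scintillation. Nonspecific binding with 10 μM mianserin. Ki by Cheng-Prusoff; mean of two experiments in duplicate.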

[5] = Fraction unbound in rat blood; format: ADME, tissue-based
[6] = biological target: Cytochrome P450 2C19 (Homo sapiens, UniProt P33261); assay: Inhibition of human CYP2C19 transfected in bactosome expression system by spectrofluorimetry; format: ADME
Procedure, shortened: (§2)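 Recombinant human CYP Bactosomes (0.1 mg/mL) in 50 mM phosphate buffer, pH 7.4. Compound at 0.1-10 μM was preincubated with fluorogenic substrate for 10 min at 37 °C, and the reaction was started with an NADPH regenerating system. Metabolite fluorescence was followed for 10 min. Substrates: 1A2 ethoxyresorufin 0.5 μM; 2C9 FCA 50 μM; 2C19 BMC 10 μM; 2D6 MMC 10 μM; 3A4 DEF 1 μM or 7-BQ 25 μM. Run in triplicate.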

[7] = Blood clearance in Sprague-Dawley rat at 1 mg/kg, iv and 3 mg/kg, po; format: ADME, organism-based; settings: whole blood; procedure, shortened: as §1
[8] = biological target: Cytochrome P450 2C9 (Homo sapiens, UniProt P11712); assay: Inhibition of human CYP2C9 transfected in bactosome expression system by spectrofluorimetry; format: ADME; procedure, shortened: as §2
[9] = biological target: Cytochrome P450 3A4 (Homo sapiens, UniProt P08684); assay: Inhibition of human CYP3A4 transfected in bactosome expression system by spectrofluorimetry; format: ADME; procedure, shortened: as §2
[10] = biological target: Voltage-gated inwardly rectifying potassium channel KCNH2 (Homo sapiens, UniProt Q12809); assay: Displacement of [3H]dofetilide from human ERG by scintillation proximity assay
[11] = Oral bioavailability in Sprague-Dawley rat at 3 mg/kg; format: ADME, organism-based; settings: in vivo; procedure, shortened: as §1
[12] = Fraction unbound in rat brain; format: ADME, tissue-based
[13] = biological target: T1, 5-hydroxytryptamine receptor 2C (Homo sapiens, UniProt P28335); assay: Antagonist activity at human 5HT2C receptor expressed in human SH-SY5Y cells by FLIPR assay; format: functional, cell-based
T1 sequence (P28335 whole entry): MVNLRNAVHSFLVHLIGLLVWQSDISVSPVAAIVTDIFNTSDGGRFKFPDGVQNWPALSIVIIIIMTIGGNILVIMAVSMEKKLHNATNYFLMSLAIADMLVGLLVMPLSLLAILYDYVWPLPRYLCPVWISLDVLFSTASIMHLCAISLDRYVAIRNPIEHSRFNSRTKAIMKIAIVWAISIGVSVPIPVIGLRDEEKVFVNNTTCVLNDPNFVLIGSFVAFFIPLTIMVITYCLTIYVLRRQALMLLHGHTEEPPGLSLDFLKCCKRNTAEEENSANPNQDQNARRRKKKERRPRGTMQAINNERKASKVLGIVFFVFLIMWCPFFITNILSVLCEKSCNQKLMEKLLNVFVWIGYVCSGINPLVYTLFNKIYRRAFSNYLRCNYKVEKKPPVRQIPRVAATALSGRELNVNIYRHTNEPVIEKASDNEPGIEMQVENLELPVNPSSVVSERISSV

[14] = biological target: T2, Cytochrome P450 1A2 (Homo sapiens, UniProt P05177); assay: Inhibition of human CYP1A2 transfected in bactosome expression system by spectrofluorimetry; format: ADME; procedure, shortened: as §2
T2 sequence (P05177 whole entry): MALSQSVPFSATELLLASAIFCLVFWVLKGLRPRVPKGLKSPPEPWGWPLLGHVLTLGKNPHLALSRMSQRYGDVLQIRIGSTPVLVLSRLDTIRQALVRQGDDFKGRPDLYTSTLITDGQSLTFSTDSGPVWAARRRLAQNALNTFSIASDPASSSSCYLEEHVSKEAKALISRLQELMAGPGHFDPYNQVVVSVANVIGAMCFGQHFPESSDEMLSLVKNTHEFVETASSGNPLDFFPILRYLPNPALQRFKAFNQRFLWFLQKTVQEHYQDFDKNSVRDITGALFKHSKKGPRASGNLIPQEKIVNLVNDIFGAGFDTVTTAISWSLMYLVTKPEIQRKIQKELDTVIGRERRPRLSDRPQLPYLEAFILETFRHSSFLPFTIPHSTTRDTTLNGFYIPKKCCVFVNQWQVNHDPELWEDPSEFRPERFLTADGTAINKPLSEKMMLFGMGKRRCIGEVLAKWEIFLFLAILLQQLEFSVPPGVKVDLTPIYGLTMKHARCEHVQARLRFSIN

[15] = biological target: 5-hydroxytryptamine receptor 2A (Homo sapiens, UniProt P28223); assay: Antagonist activity at human 5HT2A receptor expressed in HEK cells assessed as inhibition of intracellular calcium accumulation by aequorin assay; format: functional, cell-based, HEK293
[16] = biological target: 5-hydroxytryptamine receptor 2B (Homo sapiens, UniProt P41595); assay: Antagonist activity at human 5HT2B receptor expressed in human SH-SY5Y cells by FLIPR assay
[17] = biological target: Cytochrome P450 2D6 (Homo sapiens, UniProt P10635); assay: Inhibition of human CYP2D6 transfected in bactosome expression system by spectrofluorimetry; format: ADME; procedure, shortened: as §2
[18] = Ratio of drug level in brain to blood in Sprague-Dawley rat at 1 mg/kg, iv and 3 mg/kg, po; format: ADME, organism-based; settings: read-out: BBR
Procedure, shortened: (§3)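 Male Sprague-Dawley rats, cassette dosing, iv bolus or oral suspension. Blood and brain levels were measured by protein precipitation and HPLC-MS/MS. Brain:blood ratio was taken from AUC0-8h after oral dosing, or at 1 h after iv dosing for one compound.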

[19] = Volume of distribution at steady state in Sprague-Dawley rat at 1 mg/kg, iv and 3 mg/kg, po; format: ADME, organism-based; settings: in vivo, read-out: Vdss; procedure, shortened: as §1
[20] = Oral bioavailability in Sprague-Dawley rat at 1 mg/kg; format: ADME, organism-based; settings: in vivo; procedure, shortened: as §1
[21] = Ratio of drug level in brain to blood in Sprague-Dawley rat at 0.5 mg/kg, iv and 1 mg/kg, po; format: ADME, organism-based; settings: read-out: BBR; procedure, shortened: as §3
[22] = Blood clearance in Sprague-Dawley rat at 0.5 mg/kg, iv and 1 mg/kg, po; format: ADME, organism-based; settings: whole blood; procedure, shortened: as §1
[23] = Volume of distribution at steady state in Sprague-Dawley rat at 0.5 mg/kg, iv and 1 mg/kg, po; format: ADME, organism-based; settings: in vivo, read-out: Vdss; procedure, shortened: as §1
[24] = Half life in Sprague-Dawley rat at 0.5 mg/kg, iv and 1 mg/kg, po; format: ADME, organism-based; settings: in vivo; procedure, shortened: as §1
[25] = Selectivity ratio of pKi for human alpha1A adrenergic receptor to pKi for human Alpha-1B adrenergic receptor

Sequence of Histamine H1 receptor (Homo sapiens, UniProt P35367) (P35367 whole entry): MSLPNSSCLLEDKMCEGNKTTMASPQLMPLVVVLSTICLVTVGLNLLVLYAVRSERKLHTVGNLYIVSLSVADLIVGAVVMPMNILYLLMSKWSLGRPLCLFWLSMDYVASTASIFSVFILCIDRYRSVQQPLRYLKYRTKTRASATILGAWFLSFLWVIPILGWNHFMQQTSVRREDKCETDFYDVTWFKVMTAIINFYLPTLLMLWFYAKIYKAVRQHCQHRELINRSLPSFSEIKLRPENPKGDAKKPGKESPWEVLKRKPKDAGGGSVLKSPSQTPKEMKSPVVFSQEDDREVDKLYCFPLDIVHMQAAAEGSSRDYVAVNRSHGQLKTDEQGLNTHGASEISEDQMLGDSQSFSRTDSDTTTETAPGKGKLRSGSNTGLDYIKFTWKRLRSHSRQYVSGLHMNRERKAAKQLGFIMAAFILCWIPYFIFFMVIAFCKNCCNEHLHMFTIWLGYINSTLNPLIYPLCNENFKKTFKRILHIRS
Sequence of 5-hydroxytryptamine receptor 2A (Homo sapiens, UniProt P28223) (P28223 whole entry): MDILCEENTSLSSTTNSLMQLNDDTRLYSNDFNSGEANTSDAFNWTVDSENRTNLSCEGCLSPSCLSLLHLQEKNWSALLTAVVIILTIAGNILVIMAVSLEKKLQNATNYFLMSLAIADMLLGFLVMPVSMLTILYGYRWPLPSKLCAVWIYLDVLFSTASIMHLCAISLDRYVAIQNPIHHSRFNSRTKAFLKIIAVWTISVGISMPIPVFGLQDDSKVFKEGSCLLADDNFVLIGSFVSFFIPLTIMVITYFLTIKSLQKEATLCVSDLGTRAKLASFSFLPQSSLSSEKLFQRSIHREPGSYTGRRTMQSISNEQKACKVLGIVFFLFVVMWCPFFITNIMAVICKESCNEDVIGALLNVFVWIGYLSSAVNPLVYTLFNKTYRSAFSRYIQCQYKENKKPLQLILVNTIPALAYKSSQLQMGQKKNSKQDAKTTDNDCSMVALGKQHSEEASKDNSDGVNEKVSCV
Sequence of 5-hydroxytryptamine receptor 2B (P41595 whole entry): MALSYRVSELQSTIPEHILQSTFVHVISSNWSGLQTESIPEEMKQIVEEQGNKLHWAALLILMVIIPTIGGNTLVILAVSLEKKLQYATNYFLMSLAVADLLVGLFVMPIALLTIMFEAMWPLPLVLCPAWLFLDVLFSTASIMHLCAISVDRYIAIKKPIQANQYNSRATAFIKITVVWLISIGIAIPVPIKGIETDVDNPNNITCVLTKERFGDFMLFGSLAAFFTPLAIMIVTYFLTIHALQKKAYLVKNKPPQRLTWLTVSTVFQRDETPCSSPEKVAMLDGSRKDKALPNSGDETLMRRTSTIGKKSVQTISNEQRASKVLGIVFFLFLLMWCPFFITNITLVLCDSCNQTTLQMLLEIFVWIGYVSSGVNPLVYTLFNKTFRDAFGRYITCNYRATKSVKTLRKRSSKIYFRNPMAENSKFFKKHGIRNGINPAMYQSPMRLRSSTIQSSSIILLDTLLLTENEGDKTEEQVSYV
Sequence of Histamine H1 receptor (Rattus norvegicus, UniProt P31390) (P31390 whole entry): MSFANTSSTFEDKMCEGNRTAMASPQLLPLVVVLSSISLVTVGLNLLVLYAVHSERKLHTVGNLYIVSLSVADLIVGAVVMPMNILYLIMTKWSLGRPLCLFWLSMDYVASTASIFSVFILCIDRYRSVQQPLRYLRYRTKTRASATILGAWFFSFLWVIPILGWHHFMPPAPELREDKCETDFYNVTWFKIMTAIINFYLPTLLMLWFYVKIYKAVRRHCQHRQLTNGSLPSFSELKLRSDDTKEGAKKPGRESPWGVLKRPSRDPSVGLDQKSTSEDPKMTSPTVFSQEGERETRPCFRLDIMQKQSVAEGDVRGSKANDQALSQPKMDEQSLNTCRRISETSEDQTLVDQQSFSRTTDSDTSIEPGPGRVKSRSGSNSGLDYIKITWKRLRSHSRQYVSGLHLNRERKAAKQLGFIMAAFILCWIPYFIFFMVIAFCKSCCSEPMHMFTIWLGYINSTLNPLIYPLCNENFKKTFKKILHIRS
Sequence of Cytochrome P450 2D6 (P10635 whole entry): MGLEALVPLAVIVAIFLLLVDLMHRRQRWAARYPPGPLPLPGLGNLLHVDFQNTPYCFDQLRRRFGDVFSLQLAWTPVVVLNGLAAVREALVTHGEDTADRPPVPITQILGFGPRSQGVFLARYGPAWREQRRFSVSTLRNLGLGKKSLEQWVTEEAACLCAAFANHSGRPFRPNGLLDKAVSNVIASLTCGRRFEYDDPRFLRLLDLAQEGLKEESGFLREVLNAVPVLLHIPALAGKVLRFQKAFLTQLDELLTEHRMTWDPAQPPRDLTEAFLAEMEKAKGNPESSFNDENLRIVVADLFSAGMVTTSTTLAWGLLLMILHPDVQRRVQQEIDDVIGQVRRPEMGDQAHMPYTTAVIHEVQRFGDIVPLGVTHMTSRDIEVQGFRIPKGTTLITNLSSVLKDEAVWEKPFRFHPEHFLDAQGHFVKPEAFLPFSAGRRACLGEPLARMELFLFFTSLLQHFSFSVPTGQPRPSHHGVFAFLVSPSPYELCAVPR
Sequence of 5-hydroxytryptamine receptor 2A (Rattus norvegicus, UniProt P14842) (P14842 whole entry): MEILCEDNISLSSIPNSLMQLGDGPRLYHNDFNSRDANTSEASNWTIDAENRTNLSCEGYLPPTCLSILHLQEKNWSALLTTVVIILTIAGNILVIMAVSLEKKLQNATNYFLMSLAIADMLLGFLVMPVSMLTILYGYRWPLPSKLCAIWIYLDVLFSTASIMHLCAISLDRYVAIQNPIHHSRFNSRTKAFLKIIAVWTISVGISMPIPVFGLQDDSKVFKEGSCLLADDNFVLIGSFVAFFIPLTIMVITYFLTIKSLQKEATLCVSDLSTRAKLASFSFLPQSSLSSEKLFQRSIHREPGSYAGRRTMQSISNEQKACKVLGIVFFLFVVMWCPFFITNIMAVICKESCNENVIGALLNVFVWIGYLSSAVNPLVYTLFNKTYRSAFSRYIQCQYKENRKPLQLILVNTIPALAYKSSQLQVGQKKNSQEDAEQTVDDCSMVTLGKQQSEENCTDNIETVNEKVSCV
Sequence of Cytochrome P450 3A4 (P08684 whole entry): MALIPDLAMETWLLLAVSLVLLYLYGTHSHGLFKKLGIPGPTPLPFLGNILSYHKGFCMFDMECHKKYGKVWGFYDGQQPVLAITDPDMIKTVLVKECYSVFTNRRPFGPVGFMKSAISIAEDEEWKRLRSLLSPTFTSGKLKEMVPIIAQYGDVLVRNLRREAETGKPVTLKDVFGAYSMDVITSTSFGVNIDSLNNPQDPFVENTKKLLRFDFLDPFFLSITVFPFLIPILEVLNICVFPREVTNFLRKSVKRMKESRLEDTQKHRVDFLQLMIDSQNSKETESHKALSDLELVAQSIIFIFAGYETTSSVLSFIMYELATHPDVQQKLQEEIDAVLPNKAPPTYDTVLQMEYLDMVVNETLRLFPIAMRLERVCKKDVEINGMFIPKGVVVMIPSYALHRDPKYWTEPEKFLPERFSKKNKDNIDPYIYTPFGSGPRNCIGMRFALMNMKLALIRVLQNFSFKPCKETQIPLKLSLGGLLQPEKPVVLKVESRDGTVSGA
Sequence of Cytochrome P450 2C9 (P11712 whole entry): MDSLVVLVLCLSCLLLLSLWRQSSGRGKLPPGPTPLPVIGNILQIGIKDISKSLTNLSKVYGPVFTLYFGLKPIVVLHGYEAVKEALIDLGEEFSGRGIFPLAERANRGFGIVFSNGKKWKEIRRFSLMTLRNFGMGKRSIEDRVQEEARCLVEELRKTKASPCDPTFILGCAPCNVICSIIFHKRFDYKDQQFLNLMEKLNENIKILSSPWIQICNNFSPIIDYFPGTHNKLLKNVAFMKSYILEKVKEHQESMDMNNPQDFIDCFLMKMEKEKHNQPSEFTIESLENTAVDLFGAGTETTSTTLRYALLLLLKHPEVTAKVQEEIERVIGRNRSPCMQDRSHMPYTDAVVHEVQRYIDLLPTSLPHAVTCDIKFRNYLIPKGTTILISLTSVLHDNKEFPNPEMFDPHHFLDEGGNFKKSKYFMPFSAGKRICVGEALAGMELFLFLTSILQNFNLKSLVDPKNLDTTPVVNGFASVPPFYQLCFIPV
Sequence of Cytochrome P450 2C19 (P33261 whole entry): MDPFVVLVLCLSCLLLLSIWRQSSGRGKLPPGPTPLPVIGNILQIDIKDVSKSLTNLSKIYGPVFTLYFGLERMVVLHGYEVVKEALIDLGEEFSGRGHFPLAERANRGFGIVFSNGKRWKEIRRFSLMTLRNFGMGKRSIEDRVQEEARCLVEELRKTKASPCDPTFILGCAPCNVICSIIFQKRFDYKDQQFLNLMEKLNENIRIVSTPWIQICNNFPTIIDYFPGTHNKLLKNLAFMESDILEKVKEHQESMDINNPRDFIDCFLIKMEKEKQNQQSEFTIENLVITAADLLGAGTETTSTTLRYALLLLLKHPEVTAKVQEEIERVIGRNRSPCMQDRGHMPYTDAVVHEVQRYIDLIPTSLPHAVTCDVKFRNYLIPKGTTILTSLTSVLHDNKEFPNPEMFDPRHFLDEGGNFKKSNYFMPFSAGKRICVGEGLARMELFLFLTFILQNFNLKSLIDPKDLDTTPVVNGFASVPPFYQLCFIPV

| Structure (SMILES) | Ki [2] [nM] | Ki [3] [nM] | Ki [4] [nM] | fraction unbound [5] | IC50 [6] [nM] | IC50 [8] [nM] | IC50 [9] [nM] | IC50 [10] [nM] | fraction unbound [12] | Ki [13] [nM] | IC50 [14] [nM] | Ki [15] [nM] | Ki [16] [nM] | IC50 [17] [nM] | also measured |
| --- | --- | --- | --- | --- | --- | --- | --- | --- | --- | --- | --- | --- | --- | --- | --- |
| O=C(O)C1(F)CCN(C2CC[C@]3(Cc4ccccc4Cc4ccccc43)C2)CC1 (stereo partly drawn) | 12.3 | 39.8 | 355 | 0.084 | > 10000 | > 10000 | > 10000 | > 39800 | 0.02 | 1000 | > 10000 | 50.1 | > 2000 | > 10000 | half-life [1]: 1.2 h; clearance [7]: 61 mL/min/kg; bioavailability [11]: 22%; Kp [18]: 0.1; Vd [19]: 3.8 L/kg |
| O=C(O)[C@]12C[C@H]1CN(C1CC[C@]3(Cc4ccccc4Cc4ccccc43)C1)C2 (stereo partly drawn) | 5.37 | 31.6 | 69.2 | 0.08 | > 10000 | > 10000 | > 10000 | > 39800 | 0.023 | 63.1 | > 10000 | 31.6 | 398 | > 10000 | bioavailability [20]: 62%; Kp [21]: 2.2; clearance [22]: 5 mL/min/kg; Vd [23]: 2.4 L/kg; half-life [24]: 5.3 h |
| CN(C)C1CC[C@]2(Cc3ccccc3Cc3ccccc32)C1 (stereo partly drawn) | – | 3.98 | – | – | – | – | – | – | – | 7.94 | – | 12.6 | 15.8 | – | pKi [25]: < 6 |
